Screening results: PubChem BioAssay, several laboratories
Only some compounds are listed: those with a hit (about 2.2% of all), similar ones and a draw of the others.
HCV core dimer – inhibitors of HCV core protein dimerization, primary screen, biochemical, TR-FRET, high-throughput | TR-FRET GST/Flag-core106 dimerization, 1536-well | inhibition, % at 5 µM | AID 1899, 2009 | actives 0.33% (n = 300,000);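 active = inhibition above the mean of all tested compounds plus 3 SD, set per screening campaign, cut at about 45% in these data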
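assay system = GST-tagged and Flag-tagged HCV core protein residues 1-106 | controls = unlabelled core106 and no-GST-core106 wells | incubation = compound-protein-antibody incubation 4 h at 22.5 °C | probe or stimulus = Eu donor and XL665 acceptor anti-tag antibodies | read-out = % inhibition based on acceptor/donor emission ratio | signal = TR-FRET 671 and 617 nm emission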
NS3 helicase inh – inhibitors of HCV NS3 helicase, primary screen, biochemical, Cy5 molecular beacon fluorescence | Hepatitis C virus NS3 helicase | NS3 helicase DNA unwinding | inhibition, % at 10.9 µM | actives 0.56% (n = 290,000) | AID 1800, 2009;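 active = inhibition above the mean of all tested compounds plus 3 SD, set per campaign, cut at about 35% in these data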
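Control set: DMSO versus 110 µM thioflavine S; Material: NS3 helicase fragment of HCV; Measured by: Cy5 fluorescence at 0 and 60 min, beacon hairpin quenching; Read-out basis: percent inhibition from t60/t0 fluorescence ratio; Times: reaction time 60 min, 25 °C; Repeats: single replicate; Compound dosing: single dose, 10.9 µM nominal final, DMSO 0.8% final.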
DNA FID counter-1 – compounds displacing fluorescent DNA intercalator, primary screen, artefact control for HCV NS3 helicase inhibitor project, biochemical, FID fluorescence. DNA fluorescent intercalator displacement. inhibition, % at 7.9 µM. actives 0.17% (n = 290,000);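 also: higher means more ethidium bromide displaced from hairpin DNA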
GPR7 antag – GPR7 receptor antagonists, primary screen, cell-based, fluorescence, single concentration; AID 1861, 2009; actives 1.1% (n = 290,000); GPR7-expressing cells, fluorescence antagonist assay; Neuropeptides B/W receptor type 1 (Homo sapiens), P48145; inhibition, % at 4.4 µM; in the data active = inhibition above about 16%, passing the limit was not always enough;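 also: cells stimulated with the agonist NPW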
GRK2 aptamer HTS – compounds blocking aptamer binding on GRK2 – biochemical, human GRK2, bead flow cytometry, HTS, primary screen | FAM-aptamer displacement from GRK2 | inhibition of aptamer binding, % at 10 µM | actives 0.59% (n = 330,000) | AID 488847, 2010;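 active = inhibition of aptamer binding above 40%, roughly 3 SD of noise, on plates passing a quality check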;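 also: median bead fluorescence of bound FAM aptamer so fluorescent compounds give negative values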
DAGLB inhibitor – DAGLB lipase inhibitors, primary screen, biochemical, fluorescence, HTS | Diacylglycerol lipase-beta (Homo sapiens), Q8NCG7 | HEK293T DAGLB membrane lysate, EnzChek fluorogenic substrate | inhibition, % at 5.17 µM | actives 0.059% (n = 340,000) | AID 504411, 2011; in the data active = inhibition above about 34%
Target sequence (Q8NCG7 whole entry, looked up): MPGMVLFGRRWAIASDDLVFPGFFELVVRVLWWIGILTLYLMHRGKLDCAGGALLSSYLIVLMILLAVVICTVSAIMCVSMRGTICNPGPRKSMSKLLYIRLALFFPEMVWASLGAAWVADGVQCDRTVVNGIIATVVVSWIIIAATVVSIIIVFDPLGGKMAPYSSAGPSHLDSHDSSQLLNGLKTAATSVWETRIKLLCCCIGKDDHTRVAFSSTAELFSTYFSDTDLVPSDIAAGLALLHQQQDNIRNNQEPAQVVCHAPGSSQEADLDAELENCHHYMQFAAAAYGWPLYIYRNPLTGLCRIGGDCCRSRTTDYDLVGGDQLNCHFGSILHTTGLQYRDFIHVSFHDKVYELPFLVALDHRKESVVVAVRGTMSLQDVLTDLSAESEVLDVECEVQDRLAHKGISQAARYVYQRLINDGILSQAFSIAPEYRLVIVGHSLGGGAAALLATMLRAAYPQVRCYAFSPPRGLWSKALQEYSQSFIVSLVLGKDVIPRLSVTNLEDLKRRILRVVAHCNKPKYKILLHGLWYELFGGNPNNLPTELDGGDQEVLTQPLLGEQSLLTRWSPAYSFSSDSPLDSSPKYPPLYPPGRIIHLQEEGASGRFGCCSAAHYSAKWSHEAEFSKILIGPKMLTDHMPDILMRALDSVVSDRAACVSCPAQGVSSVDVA
NS3 hel confirm – HCV NS3 helicase inhibitors, retest, confirmation, biochemical, Cy5 molecular beacon fluorescence, triplicate; NS3 helicase DNA unwinding; shares compounds with NS3 helicase inh; actives 31% (n = 1,600); inhibition, % at 10.9 µM;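 active = inhibition above the mean of all tested compounds plus 3 SD, cutoff set per campaign, cut at about 36% in these data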
DNA FID counter-2 – compounds displacing fluorescent DNA intercalator, artefact control for HCV NS3 helicase inhibitor project, biochemical, FID fluorescence, triplicate | inhibition, % at 7.9 µM | DNA fluorescent intercalator displacement | shares compounds with NS3 helicase inh | AID 1945, 2009 | actives 4% (n = 1,600);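 also: higher means more displacement of ethidium bromide from the DNA hairpin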
A number is an active result. Rule as the data show it, unless noted: active = inhibition above about 37%; inactive = the rest.

`Cc1cc(N=Cc2c(O)ccc3cc(Br)ccc23)no1` gave HCV core dimer inactive, NS3 helicase inh 37, DNA FID counter-1 inactive, GPR7 antag inactive, GRK2 aptamer HTS inactive, DAGLB inhibitor inactive, NS3 hel confirm inactive and DNA FID counter-2 39.
For COc1ccc(Nc2cc(C(=O)NCCCOC(C)C)c3ccccc3n2)c(OC)c1 the results were HCV core dimer inactive, NS3 helicase inh inactive, DNA FID counter-1 inactive, GPR7 antag inactive, GRK2 aptamer HTS inactive and DAGLB inhibitor inactive.
O=C(CN1CCN(c2cccc(C(F)(F)F)c2)CC1)Nc1cccc(C(F)(F)F)c1 was read as HCV core dimer inactive, NS3 helicase inh inactive, DNA FID counter-1 inactive, GPR7 antag inactive, GRK2 aptamer HTS inactive and DAGLB inhibitor inactive.
O=S(=O)(O)c1nc2ccccc2n1Cc1cccc2ccccc12 was read as HCV core dimer inactive, NS3 helicase inh 43, DNA FID counter-1 inactive, GPR7 antag inactive, GRK2 aptamer HTS inactive, NS3 hel confirm 62 and DNA FID counter-2 inactive.
`O=C(NCCc1cccs1)C12CN(Cc3ccccc3)CC1C(c1cccc([N+](=O)[O-])c1)=NO2` (stereo unspecified) gave HCV core dimer inactive, NS3 helicase inh 56, DNA FID counter-1 inactive, GPR7 antag inactive, GRK2 aptamer HTS inactive, DAGLB inhibitor inactive, NS3 hel confirm inactive and DNA FID counter-2 inactive.
COC(c1ccc(Cl)cc1)(c1ccc(Cl)cc1)C(Oc1nc(C)cc(C)n1)C(=O)O (stereo unspecified) was read as HCV core dimer inactive, NS3 helicase inh 37, DNA FID counter-1 inactive, GPR7 antag inactive, GRK2 aptamer HTS inactive, DAGLB inhibitor inactive, NS3 hel confirm 36 and DNA FID counter-2 inactive.
`CC(=O)NCCc1nc2cc(NS(=O)(=O)c3ccc(Cl)cc3)ccc2n1C` gave HCV core dimer inactive, NS3 helicase inh 37, DNA FID counter-1 inactive, GPR7 antag inactive, GRK2 aptamer HTS inactive, DAGLB inhibitor inactive, NS3 hel confirm inactive and DNA FID counter-2 inactive.
O=C(CCN1C(=O)C2C3C=CC(C4CC34)C2C1=O)Oc1cccc2cccnc12 (stereo unspecified) was read as HCV core dimer inactive, NS3 helicase inh inactive, DNA FID counter-1 inactive, GPR7 antag inactive, GRK2 aptamer HTS inactive and DAGLB inhibitor inactive.
Cc1cc(/C=C2\SC(=S)N(C)C2=O)c(C)n1-c1cccc(O)c1 was read as HCV core dimer inactive, NS3 helicase inh 83, DNA FID counter-1 inactive, GPR7 antag inactive, GRK2 aptamer HTS inactive, DAGLB inhibitor inactive, NS3 hel confirm inactive and DNA FID counter-2 inactive.
O=C(CSc1ccc2nnc(-c3cccnc3)n2n1)Nc1ccc(F)cc1F was read as HCV core dimer inactive, NS3 helicase inh inactive, DNA FID counter-1 inactive, GPR7 antag inactive, GRK2 aptamer HTS inactive and DAGLB inhibitor inactive.
`COc1cc2cc(C(=O)N(C)C3CCS(=O)(=O)C3)[nH]c2cc1OC` (stereo unspecified) gave HCV core dimer inactive, NS3 helicase inh inactive, DNA FID counter-1 inactive, GPR7 antag inactive, GRK2 aptamer HTS inactive and DAGLB inhibitor inactive.
Screening N#CC1=C(N)OC2=C(C(=O)CC(c3ccco3)C2)C1c1ccc(OCc2c(F)cccc2Cl)cc1 (stereo unspecified) returned HCV core dimer inactive, NS3 helicase inh inactive, DNA FID counter-1 inactive, GPR7 antag inactive, GRK2 aptamer HTS inactive and DAGLB inhibitor inactive.
`Oc1cccc(C=Nc2cccc3ccccc23)c1O` gave HCV core dimer inactive, NS3 helicase inh 46, DNA FID counter-1 inactive, GPR7 antag inactive, GRK2 aptamer HTS inactive, DAGLB inhibitor inactive, NS3 hel confirm inactive and DNA FID counter-2 inactive.
Cc1cccc(OCC(=O)Nc2nnc(-c3ccco3)s2)c1 was read as HCV core dimer inactive, NS3 helicase inh 41, DNA FID counter-1 inactive, GPR7 antag inactive, GRK2 aptamer HTS inactive, DAGLB inhibitor inactive, NS3 hel confirm inactive and DNA FID counter-2 inactive.
COc1ccc(Nc2cc(C(=O)NCCCN3CCN(C)CC3)c3ccccc3n2)c(OC)c1 was read as HCV core dimer inactive, NS3 helicase inh 64, DNA FID counter-1 inactive, GPR7 antag inactive, GRK2 aptamer HTS inactive, DAGLB inhibitor inactive, NS3 hel confirm inactive and DNA FID counter-2 66.
Fc1ccc(C2Nc3cccc4cccc(c34)N2)cc1 was read as HCV core dimer inactive, NS3 helicase inh 45, DNA FID counter-1 inactive, GPR7 antag inactive, GRK2 aptamer HTS inactive, DAGLB inhibitor inactive, NS3 hel confirm inactive and DNA FID counter-2 inactive.
c1ccc(-c2noc(CSc3nnc(Cc4cccs4)n3-c3ccccc3)n2)cc1 was read as HCV core dimer inactive, NS3 helicase inh inactive, DNA FID counter-1 inactive, GPR7 antag inactive, GRK2 aptamer HTS inactive and DAGLB inhibitor inactive.
For CN1CCN(NC(=O)NC2CCCCC2)CC1 the results were HCV core dimer inactive, NS3 helicase inh inactive, DNA FID counter-1 inactive, GPR7 antag inactive, GRK2 aptamer HTS inactive and DAGLB inhibitor inactive.
COc1ccc(S(=O)(=O)N2CCN(Cc3ccccc3)CC2)cc1OC was read as NS3 helicase inh 97, DNA FID counter-1 inactive, GPR7 antag inactive, GRK2 aptamer HTS inactive, DAGLB inhibitor inactive, NS3 hel confirm inactive and DNA FID counter-2 inactive.
Screening CCOC(=O)C(=CN(CCc1ccccc1)CC(=O)OC)C(=O)OCC returned HCV core dimer inactive, NS3 helicase inh inactive, DNA FID counter-1 inactive, GPR7 antag inactive, GRK2 aptamer HTS inactive and DAGLB inhibitor inactive.
O=C(NC(=S)NC1CCCCC1)c1ccc(F)cc1 was read as HCV core dimer inactive, NS3 helicase inh inactive, DNA FID counter-1 inactive, GPR7 antag inactive, GRK2 aptamer HTS inactive and DAGLB inhibitor inactive.
For N#CC1=C(N)S[C@@H](C(=O)c2ccc(F)cc2)[C@@H]1c1cccs1 the results were HCV core dimer inactive, NS3 helicase inh 39, DNA FID counter-1 inactive, GPR7 antag inactive, GRK2 aptamer HTS inactive, DAGLB inhibitor inactive, NS3 hel confirm inactive and DNA FID counter-2 inactive.
Screening O=C(NCC1CCN(Cc2ccccc2F)CC1)Nc1cc(F)ccc1F returned HCV core dimer inactive, NS3 helicase inh inactive, DNA FID counter-1 inactive, GPR7 antag inactive, GRK2 aptamer HTS inactive and DAGLB inhibitor inactive.
